In the library only some 1.4% were active in any assay of this set; here they are far more common.
hK5 inh: human KLK5 protease inhibitors, primary screen, biochemical, 1536-well; recombinant hK5, fluorogenic AMC substrate cleavage; inhibition, % at 5 µM; 210,000 compounds, 0.59% hits;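 active means inhibition of 40% or more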;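 further: 0% = enzyme controls without compound and 100% = no-enzyme blanks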
Thrombin inh: human alpha-thrombin inhibitors, primary screen, counter-screen for coagulation protease inhibitor project, biochemical, 1536-well, fluorogenic AMC substrate. Boc-VPR-AMC fluorogenic substrate cleavage. Prothrombin (Homo sapiens), P00734. inhibition, % at 5 µM. AID 1046, 2008. 220,000 compounds, 0.26% hits;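 active means inhibition at or above 40%; inactive means inhibition below 40%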;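 further: 0% = enzyme with no compound and 100% = wells without enzyme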
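Assay system: human alpha-thrombin enzyme. Reagent: Boc-VPR-AMC substrate, 15 µM final. Compound dosing: one concentration per compound, 5 µM, with 0.2% DMSO. Incubation: room-temperature reaction. Technique: AMC fluorescence, 355/460 nm. Measure: % inhibition relative to enzyme controls and enzyme-free blanks.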
Calpain2 inh: inhibitors of pig calpain II, primary screen, biochemical, fluorogenic peptide substrate, 1536-well; purified calpain II, 30 min; inhibition, % at 16 µM; 220,000 compounds, 0.37% hits; AID 1236, 2008;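 active means inhibition above about 50%, limit read from the data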
FXIIa inh: human FXIIa protease inhibitors, primary screen, biochemical, 1536-well; Coagulation factor XII (Homo sapiens), P00748; purified FXIIa, Boc-QGR-AMC fluorogenic substrate, 2 h; inhibition, % at 5 µM; 220,000 compounds, 0.3% hits; in the data active means inhibition above about 40%;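 further: 0% = enzyme with no compound and 100% = blank without enzyme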
FXIa inh: human FXIa protease inhibitors, primary screen, biochemical, 1536-well; Coagulation factor XI (Homo sapiens), P03951; purified FXIa, Boc-Glu-Ala-Arg-AMC fluorogenic substrate; inhibition, % at 5 µM; 220,000 compounds, 0.14% hits;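 active means inhibition of at least 40%; inactive means inhibition below 40%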;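 further: fluorescence of freed AMC excited at 355 nm; 0% = enzyme without compound and 100% = no enzyme blank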
An asterisk follows results filed as active; nt = no result given.

SMILES | hK5 inh | Thrombin inh | Calpain2 inh | FXIIa inh | FXIa inh
Cc1noc(-c2ccc(C(F)(F)F)cc2)c1NC(=O)Nc1ccc(Cl)cc1 | 3 | -2 | 25 | 1 | 2
CCn1ncc(C2=NOC(C(=O)NCc3ccccc3)C2)c1C (stereo unspecified) | 45* | 18 | 20 | 16 | 2
Cc1ccc(NC(=O)NCc2ccc3c(c2)OCO3)cc1 | 6 | 2 | 1 | 75* | 6
O=C(CN1CCN(c2ccccn2)CC1)Nc1ccc(Oc2ccccc2)cc1 | -7 | 2 | 30 | 56* | 27
COc1ccc(N(C)S(=O)(=O)c2cccc(C(=O)NCC3CCCCC3)c2)cc1 | 0 | 3 | 55* | 6 | 3
Clc1cc2nc[nH]c2cc1Cl | 6 | 0 | -29 | 8 | 3
O=C(COc1ncnc2sccc12)N1CCN(C(=O)c2ccco2)CC1 | -5 | 0 | -101 | 4 | 0
CCn1c(=O)cc(SCC(=O)N2CCCCC2)c2ccccc21 | 121* | 13 | -1 | 19 | 5
C#CCSc1nncn1C(=O)/C=C/c1ccccc1 | 35 | 90* | 13 | 31 | 30
O=C(CSc1nc(-c2ccccc2)nn1C(=O)c1ccccc1)Nc1cccc([N+](=O)[O-])c1 | 16 | 57* | 1 | 11 | -2
Cc1c(NC(=O)C(C)OC(=O)c2ccc([N+](=O)[O-])s2)c(=O)n(-c2ccccc2)n1C (stereo unspecified) | -8 | -31 | 9 | 2 | -8
O=C(CCc1ccc(S(=O)(=O)N2CCCCC2)cc1)c1nnc(-c2ccccc2)o1 | -23 | -3 | -14 | 6 | -15
COc1ccc(NC(=O)N2CCN(c3ccc([N+](=O)[O-])cc3)CC2)cc1OC | -3 | -2 | 19 | 3 | -2
CN1C(=O)/C(=C2\SC(=S)N(CC3CCCO3)C2=O)c2ccccc21 (stereo unspecified) | -36 | -4 | -9 | 10 | 0
COC(=O)c1sc(NC(=O)/C=C/c2ccc(C)o2)nc1C | -6 | -8 | -22 | -1 | -4
CCCCC(=O)Nc1nc2c(OC)cc([N+](=O)[O-])cc2s1 | 4 | -2 | 20 | nt | 0
O=C(Nc1ccc(O)cc1C(=O)O)c1cccs1 | -2 | -6 | 5 | 5 | 1
Cc1ccc(S(=O)(=O)N(Cc2ccccc2)c2ccccc2C(=O)NCc2ccco2)cc1 | -3 | -2 | 22 | 47* | -7
CN(C)S(=O)(=O)Oc1ccsc1C(=O)Nc1ccc(Cl)c(Cl)c1 | 3 | -2 | 30 | 42* | 13
CC(C)COc1ccc(C(=O)N2C(=O)c3ccc(N)cc3C2=O)cc1 | -1 | -1 | -21 | 3 | 2
CCC(=O)N/C(=N/c1nc(C)cc(C)n1)Nc1ccccc1 | 7 | 4 | 5 | 12 | 8
COc1ccc(N(C(=O)c2ccco2)S(=O)(=O)c2cccc([N+](=O)[O-])c2)cc1 | -5 | 58* | 28 | 22 | 20
COc1ccc(N(C(C)C(=O)NC2CCCCCC2)S(C)(=O)=O)cc1 (stereo unspecified) | 62* | 28 | 28 | 13 | 3
Cc1cccc(N2CCN(C(=O)C(C)C)CC2)c1C | -3 | 3 | 19 | 31 | 21
COCCNc1nnc(SCC(=O)c2c[nH]c3ccccc23)s1 | 39 | 101* | 19 | 25 | 8
SMILES | hK5 inh | Thrombin inh | Calpain2 inh | FXIIa inh | FXIa inh
O=C(CCNc1ccccc1)c1cccc([N+](=O)[O-])c1 | -7 | 2 | 51* | 14 | 9
CCOC(=O)C1(Cc2cccc(F)c2)CCN(C(=O)Cn2cnnn2)CC1 | 26 | 20 | 0 | 45* | 19
COc1ccc([N+](=O)[O-])cc1NCc1ccco1 | 20 | 6 | 11 | 22 | 81*
CN(c1cccc(NC(=O)c2cccc([N+](=O)[O-])c2)c1)S(C)(=O)=O | 1 | 0 | -8 | 10 | -5
COc1cc2ccccc2cc1C(=O)NC(=S)Nc1cc(C(=O)O)ccc1C | -4 | -15 | -4 | 99* | -1
Cc1ccc(S(=O)(=O)N2CCN(Cc3cc(C(C)C)ccc3O)CC2)cc1 | 3 | 0 | 32 | 43* | 14
O=C(COC(=O)c1ccc2ccccc2c1O)NCC(F)(F)F | -2 | -4 | -8 | 2 | -2
O=C1CN(CC(=O)N2CCOCC2)c2ccccc2O1 | 42* | 11 | 18 | 24 | 14

From PubChem
